TRPC6 inh – inhibitors of mouse TRPC6 channel. 310,000 compounds, 1.1% hits. B-score at 10 µM. HEK293-TRPC6, membrane potential dye, ACh-evoked depolarization; active compounds read low. AID 2553. Q61143;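 active = B-score under library mean minus 3 SD, initial fluorescence not abnormally high, positive integrated signal ratio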;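 also: B-score derived from integrated fluorescence ratio over the kinetic read; more negative B-score means stronger inhibition of depolarization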
TRPC4 act – opens the mouse TRPC4 cation channel. HEK293 TRPC4beta/mu-opioid, Fluo4 calcium fluorescence; active compounds read high. B-score at 10 µM. 310,000 compounds, 0.49% hits;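 active = B-score above 5 SD of library B-scores, and initial fluorescence ratio not above library mean plus 5 SD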;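 also: positive B-score marks a calcium rise read as TRPC4 activation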
Target sequence (Q9QUQ5 whole entry, looked up): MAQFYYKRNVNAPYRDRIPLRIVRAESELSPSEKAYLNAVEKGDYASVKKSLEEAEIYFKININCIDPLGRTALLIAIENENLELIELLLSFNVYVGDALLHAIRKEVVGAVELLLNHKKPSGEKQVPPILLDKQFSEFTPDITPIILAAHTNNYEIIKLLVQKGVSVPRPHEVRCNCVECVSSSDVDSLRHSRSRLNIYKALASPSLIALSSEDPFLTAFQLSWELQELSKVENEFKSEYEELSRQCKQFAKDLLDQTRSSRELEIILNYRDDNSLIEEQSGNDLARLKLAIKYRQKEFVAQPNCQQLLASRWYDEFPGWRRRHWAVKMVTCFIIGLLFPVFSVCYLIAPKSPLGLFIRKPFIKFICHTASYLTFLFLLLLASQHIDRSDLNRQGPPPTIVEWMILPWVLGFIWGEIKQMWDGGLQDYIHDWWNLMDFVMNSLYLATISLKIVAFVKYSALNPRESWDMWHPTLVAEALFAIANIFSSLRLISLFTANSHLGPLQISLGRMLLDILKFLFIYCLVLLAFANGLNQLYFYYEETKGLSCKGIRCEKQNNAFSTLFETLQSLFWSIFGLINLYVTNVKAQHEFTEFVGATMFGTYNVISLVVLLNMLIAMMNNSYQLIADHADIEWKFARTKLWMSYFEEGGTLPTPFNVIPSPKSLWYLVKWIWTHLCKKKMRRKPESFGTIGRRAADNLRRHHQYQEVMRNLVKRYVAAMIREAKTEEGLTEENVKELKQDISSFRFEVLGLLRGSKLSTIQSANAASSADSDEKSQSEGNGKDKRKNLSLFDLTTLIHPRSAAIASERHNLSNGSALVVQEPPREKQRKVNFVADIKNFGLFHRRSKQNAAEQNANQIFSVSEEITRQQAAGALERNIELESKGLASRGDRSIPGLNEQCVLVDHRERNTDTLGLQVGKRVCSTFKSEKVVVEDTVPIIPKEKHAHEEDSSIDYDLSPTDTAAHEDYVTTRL
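Test system: HEK293 cells stably co-expressing mouse TRPC4beta and mu-opioid receptor | Schedule: Fluo4 dye loading 45 min at room temperature, 110 s recording | Measured by: Kinetic Fluo4 calcium fluorescence, 5 s baseline at 1 Hz | Evaluation: B score of integrated ratio | Controls: Buffer (low) and maximal DAMGO (high)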
TRPC4 potent – allosteric potentiators of mouse TRPC4 channel; 310,000 compounds, 0.42% hits; HEK293 TRPC4beta/mu-opioid, DAMGO EC20, Fluo-4 Ca2+ flux; active compounds read high; AID 2227; B-score at 10 µM;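 active = B-score of calcium response area above 5 SD of library B-scores, with initial fluorescence ratio within 5 SD of library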
TRPC4 block – blocks the mouse TRPC4 cation channel; AID 2247; 300,000 compounds, 0.39% hits; HEK293 TRPC4beta/mu-opioid, DAMGO-evoked Fluo4 calcium flux; active compounds read low; B-score at 10 µM; Q9QUQ5;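 active = B-score over 3 SD under the library average, no early fluorescence shift, positive overall ratio signal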
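Assay system: TRPC4beta/mu-opioid receptor HEK293 cell line; compound dosing: single concentration per test compound; detection: Fluo4 Ca2+ flux fluorescence; evaluation: per-well B score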
TRPC6 act – activates the mouse TRPC6 cation channel. 310,000 compounds, 0.13% hits. Q61143. B-score at 10 µM. HEK293-TRPC6 membrane potential dye fluorescence; active compounds read high;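 active = B-score of the integrated fluorescence ratio above library mean plus 3 SD, and starting fluorescence ratio within library mean plus 5 SD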;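 also: higher score means more depolarization so channel activation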
Of the large screens only hits and unclear results are named; the others gave an inactive call. An excerpt weighted towards active compounds, which were near 2.3% of everything screened.

COC(=O)[C@@]12CCCCN1[C@H](c1ccc(-c3ccc(OC)cc3)cc1)[C@@H]1C(=O)N(C)C(=O)[C@@H]12	TRPC4 potent 13
O=C(N/N=C/c1ccccc1[N+](=O)[O-])c1cnccn1	TRPC4 potent 20
Cc1ccc(-c2cc(C(=O)NCCCN3CCOCC3)c3ccccc3n2)cc1C	none
N[C@@H](Cc1cc(I)c(Oc2ccc(O)c(I)c2)c(I)c1)C(=O)O	none
O=C(CN(C(=O)c1ccccc1Cl)N1C(=O)C2C3C=CC(C3)C2C1=O)c1cccs1 (centres undefined)	none
CCOc1ccc(C(=O)Nc2ccc(C(=O)N3CCOCC3)cc2)c(OCC)c1	none
Cc1ccc2nc(C)cc(Nc3ccc([N+](=O)[O-])cc3)c2c1	none
O=C(CSc1nnc(CNC(=O)c2ccco2)o1)Nc1ccc(Br)cc1	none
CN(C)C(CNC(=S)Nc1ccc(F)cc1)c1cccnc1 (centres undefined)	TRPC4 act 80
O=C(Nc1cccc(C(F)(F)F)c1)c1cccc(NS(=O)(=O)c2ccc(O)c(C(=O)O)c2)c1	TRPC4 potent 22
CCOC(=O)C1(Cc2ccccc2)CCN(Cc2ccc(C)s2)CC1	TRPC4 block -8
O=C(NCc1ccccc1Cl)c1cnc2ccccc2n1	TRPC4 potent 56
Cc1ccc(N/C(N)=N/c2nc(C)cc(C)n2)cc1	none
O=C(CN1CCN(S(=O)(=O)c2ccccc2)CC1)Nc1ccc(Cl)c([N+](=O)[O-])c1	none
COc1cc(C2NC(=O)CCC2[N+](=O)[O-])cc(Br)c1OC (centres undefined)	none
Cc1cc(NCCN2CCCCC2)n2c(nc3ccccc32)c1C#N	TRPC6 inh -8.1
O=[N+]([O-])c1cc2c(c(CSc3nnnn3-c3ccc(O)cc3)c1)OCOC2	none
COc1cccc(NC(=S)NN2C(C)CCCC2C)c1 (centres undefined)	TRPC4 potent 11
O=C(CNC(=O)c1ccccc1)NCCc1ccc(O)c(O)c1	none
c1ccc2c(c1)nnn2-c1ncnc2sc3c(c12)CCCC3	TRPC4 block -6
CCCNC(=O)CN(C)CC(=O)Nc1ccccc1C#N	none
Cc1ccccc1NS(=O)(=O)c1ccc2[nH]cc(C(=O)NCCCN3CCOCC3)c(=O)c2c1	TRPC6 inh -5.97 (no result: TRPC4 block)
COc1ccc(-c2cc3nc(C)cc(-c4ccc(OC)cc4)n3n2)cc1	none
CCn1cc(CN2CCC(n3nccc3NC(=O)CCOc3ccccc3)CC2)cn1	TRPC4 act 72
CC1CC(C)CN(CCCNC(=O)c2csc3c2CCCC3)C1 (centres undefined)	TRPC4 act 82
Cc1ccc2cc(C(c3nnnn3C3CCCC3)N3CCOCC3)c(=O)[nH]c2c1C (centres undefined)	none
N=c1n(Cc2ccccc2)c2ccccc2n1CC(O)COc1ccc(Cl)cc1Cl (centres undefined)	TRPC4 potent 12
CCOC(=O)Cn1c(=O)cc(C)c2cccc(C)c21	none
CCC1CN(C(=O)Nc2ccc(C)cc2)c2cc(C)ccc2O1 (centres undefined)	TRPC4 block -6
CC(O)(C#CCN1CCOCC1)c1ccccc1 (centres undefined)	none
O=C1CC(NS(=O)(=O)c2cccs2)CN1c1ccccc1 (centres undefined)	TRPC4 potent 18
N=c1n(CCO)c2ccccc2n1Cc1ccc(Cl)cc1	TRPC4 block -6
C/C(=N\Nc1nc(-c2ccccn2)nc2ccccc12)c1ccc(F)cc1	none
CS(=O)(=O)NCCNc1ncc(C(F)(F)F)cc1Cl	none
O=C(CSc1nc2ccccc2c(=O)[nH]1)c1cccs1	none
O=c1cc(CSCc2ccc(Cl)cc2)[nH]c(=O)[nH]1	none
c1ccc(Cn2nnnc2C(c2cccnc2)N2CCN(C3CCCCC3)CC2)cc1 (centres undefined)	TRPC4 act 103
CN1CCN(c2ccc(Cl)cc2NC(=O)C2COc3ccccc3O2)CC1 (centres undefined)	none
COc1ccc(C(C(=O)NC2CCCCC2)N(C(=O)Cc2c[nH]c3ccccc23)c2ccccc2C)cc1OC (centres undefined)	TRPC4 potent 11
Cc1cccc(OCc2nnc(SCC(=O)N3CCCCC3)o2)c1	none
COCCn1c(SCc2ccc(OC)c(F)c2)nc2ccccc2c1=O	TRPC4 block -7
CCCc1nc2oc3c(NCCN(C)C)ncnc3c2c2c1CCCC2	TRPC4 block -6
NS(=O)(=O)c1ccc(N/N=C/c2ccc(C(=O)O)cc2)c([N+](=O)[O-])c1	none
CC(=O)c1ccc(N2CCN(C(=O)c3cc4c(s3)CCCC4)CC2)cc1	TRPC4 potent 10
Cc1c(N2C(=O)/C(=C\C3CC=CCC3)SC2=S)c(=O)n(-c2ccccc2)n1C (centres undefined)	TRPC4 potent 17
CN(C)CCn1c(=S)[nH]c2ccccc2c1=O	TRPC4 potent 11
CN(C)C(=O)c1ccc(Nc2nnc(-c3ccc(O)cc3)c3ccccc23)cc1	TRPC4 act 60
COc1ccc(C2C(C(C)=O)=C(O)C(=O)N2c2ccc(O)cc2)cc1 (centres undefined)	none
CCOc1ccc(S(=O)(=O)Nc2cccc(C(=O)NCC(c3ccccc3)N(C)C)c2)cc1 (centres undefined)	TRPC4 act 198
O=C(O)c1nn(CC(=O)N2CCN(c3ncc(C(F)(F)F)cc3Cl)CC2)c(=O)c2ccccc12	TRPC4 potent 15
N/C(=N\OC(=O)N1CCOCC1)c1ccc(Br)cc1	none
OCC1(CC2CCCCO2)CCN(Cc2nc3ccccc3[nH]2)CC1 (centres undefined)	TRPC4 act 110, TRPC4 block -8
COc1ncnc(-c2ccccc2)c1-c1ccccc1	none
CCc1ccc(Nc2n[n+](-c3ccccc3)c(/C=C/c3ccccc3)s2)cc1	TRPC4 potent 15
CCOC(=O)C1=C(C)N(C)C(=S)NC1c1cccc(Cl)c1Cl (centres undefined)	TRPC4 potent 21
S=C(NCCc1ccccc1)NCCc1ccccc1	none
CCCCc1ccc(N/C(N)=N/c2nc(C)cc(C)n2)cc1	TRPC4 act 77
CCOC(=O)C1=C(C)NC(=O)CC1c1cc2c(cc1[N+](=O)[O-])OCO2 (centres undefined)	TRPC4 block -7
COc1cc(C=O)ccc1OC(=O)c1ccncc1	none
CC1CCC2C(=O)N(c3ccc(NC4CCN(Cc5ccccc5)CC4)c([N+](=O)[O-])c3)C(=O)C2C1 (centres undefined)	TRPC4 act 72
O=C(NC1CCN(Cc2ccccc2)CC1)C12CC3CC(CC(C3)C1)C2	TRPC4 act 123
